Series [1] concerns Mus musculus. Nature of the series: In vivo binding affinity to GlyT1 in ddY mouse brain hippocampus at 33.3 kBq, iv after 30 mins in presence of N-Me-SSR504734 2 mg/kg, iv administered 15 mins prior to compound administration relative to control. Further details: dose 2 mg/kg. The following applies: tested as the 125I-labelled form. Format: functional, organism-based. In outline:
(§1)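 Blocking study in male ddY mice (6 weeks, 30–35 g). The blocker (2 mg/kg in 30% DMSO/saline) was injected i.v. 15 min before about 33.3 kBq [125I]tracer i.v.; mice were killed at 30 or 60 min. Brains were divided into cortex, corpus callosum, hippocampus, thalamus, midbrain, medulla and cerebellum, weighed and gamma-counted as % dose/g. Values are mean ± SD, n = 5–6, compared to control by Kruskal–Wallis with Dunn's post-test.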

The subject of series [2] is Mus musculus. Nature of the series: In vivo binding affinity to GlyT1 in ddY mouse brain striatum at 33.3 kBq, iv after 60 mins in presence of SSR504734 2 mg/kg, iv administered 15 mins prior to compound administration relative to control. Also on record: dose 2 mg/kg. Particulars: tested as the 125I-labelled form. The format is functional, organism-based.
For series [3], the system named is Mus musculus. Nature of the series: In vivo binding affinity to GlyT1 in ddY mouse brain cerebellum at 33.3 kBq, iv after 60 mins in presence of SSR504734 2 mg/kg, iv administered 15 mins prior to compound administration relative to control. Further details: dose 2 mg/kg. Format: functional, organism-based. The following applies: tested as the 125I-labelled form. In outline: as §1

The target in series [4] is T1, Sodium- and chloride-dependent glycine transporter 1 (Rattus norvegicus) (UniProt P28572).
T1 sequence (whole entry): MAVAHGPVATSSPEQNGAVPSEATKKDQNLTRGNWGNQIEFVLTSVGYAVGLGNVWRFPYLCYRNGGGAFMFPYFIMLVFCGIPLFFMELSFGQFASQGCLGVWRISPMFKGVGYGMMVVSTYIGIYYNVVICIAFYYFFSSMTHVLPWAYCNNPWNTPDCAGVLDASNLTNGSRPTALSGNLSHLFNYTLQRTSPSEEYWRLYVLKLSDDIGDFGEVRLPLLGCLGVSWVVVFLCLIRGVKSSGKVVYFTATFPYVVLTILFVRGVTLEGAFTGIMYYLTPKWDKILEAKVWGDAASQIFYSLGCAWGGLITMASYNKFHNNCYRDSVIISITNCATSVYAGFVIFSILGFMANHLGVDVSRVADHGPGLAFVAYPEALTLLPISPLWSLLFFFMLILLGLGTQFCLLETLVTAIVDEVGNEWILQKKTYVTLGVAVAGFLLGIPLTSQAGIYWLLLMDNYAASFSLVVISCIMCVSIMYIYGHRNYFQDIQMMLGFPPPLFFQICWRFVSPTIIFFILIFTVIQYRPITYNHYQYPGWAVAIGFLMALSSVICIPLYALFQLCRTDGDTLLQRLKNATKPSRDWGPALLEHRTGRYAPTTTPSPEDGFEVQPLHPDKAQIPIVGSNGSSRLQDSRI
Nature of the series: Binding affinity to GlyT1 in rat brain thalamus at 0.03 to 0.04 nM preincubated for 20 mins in binding buffer before compound addition measured after 30 mins by autoradiography in presence of 0.01 mM GlyT2 inhibitor ORG25543 relative to control. Format: tissue-based. The following applies: tested as the 125I-labelled form.

In series [5] the target is T1, Sodium- and chloride-dependent glycine transporter 1 (Rattus norvegicus). Kind of series: Binding affinity to GlyT1 in rat brain corpus callosum at 0.03 to 0.04 nM preincubated for 20 mins in binding buffer before compound addition measured after 30 mins by autoradiography in presence of 0.01 mM GlyT1 inhibitor ALX5407 relative to control. Particulars: tested as the 125I-labelled form. Format: tissue-based. In outline: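 Rat brain sagittal sections (20 µm) preincubated 20 min at 25 °C in Tris-HCl buffer pH 7.5 (NaCl, KCl, MgCl2, CaCl2), then 30 min at 25 °C with [125I] tracer (100 kBq, 0.03–0.04 nM) plus competitor (10 µM; glycine 1 or 10 mM). Cold washes, imaging plate 3 days, ROI PSL minus background per mm². % control from ≥triplicate slices, three rats.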

Series [6] shares this target. Nature of the series: Binding affinity to GlyT1 in rat brain midbrain at 0.03 to 0.04 nM preincubated for 20 mins in binding buffer before compound addition measured after 30 mins by autoradiography in presence of 1 mM GlyT1 substrate glycine relative to control. Particulars: tested as the 125I-labelled form. The format is tissue-based.
For series [7] the target is unchanged. Kind of series: Binding affinity to GlyT1 in rat brain midbrain at 0.03 to 0.04 nM preincubated for 20 mins in binding buffer before compound addition measured after 30 mins by autoradiography relative to control. Format: tissue-based. Particulars: tested as the 125I-labelled form.
Series [8] relates to Mus musculus. Nature of the series: In vivo binding affinity to GlyT1 in ddY mouse brain midbrain at 33.3 kBq, iv after 60 mins in presence of SSR504734 2 mg/kg, iv administered 15 mins prior to compound administration relative to control. Format: functional, organism-based. Further details: dose 2 mg/kg. Particulars: tested as the 125I-labelled form.
In series [9] the test system is Liver. Kind of series: Drug uptake in ddY mouse liver at 11.1 kBq, iv after 30 min by gamma counting. Format: ADME, organism-based. The following applies: in vivo, 0.5 h. In outline: (§2)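 Male ddY mice (6 weeks, 30–35 g) were given about 11.1 kBq of [125I]tracer in 0.1 mL i.v. via the tail vein. At each time point the animals were killed and organs dissected, weighed and gamma-counted. Uptake is expressed as % injected dose per gram of tissue, mean ± SD, n = 5–6.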

A further series relates to Spleen. Nature of the series: Drug uptake in ddY mouse spleen at 11.1 kBq, iv after 5 min by gamma counting. The format is ADME, organism-based. The following applies: in vivo. In outline:
as §2

Series [10] has as its system Mus musculus. Kind of series: In vivo binding affinity to GlyT1 in ddY mouse brain thalamus at 33.3 kBq, iv after 30 mins in presence of nonradioactive compound 2 mg/kg, iv administered 15 mins prior to compound administration relative to control. Format: functional.
The subject of series [11] is Liver. Nature of the series: Drug uptake in ddY mouse liver at 11.1 kBq, iv after 15 min by gamma counting. The format is ADME, organism-based. Particulars: in vivo. In a few lines: as §2
The next series has as its system Heart. Nature of the series: Drug uptake in ddY mouse heart at 11.1 kBq, iv after 60 min by gamma counting. The format is ADME, organism-based. Particulars: in vivo, 1 h. In outline:
(§3)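 Male ddY mice (6 weeks, 30–35 g) received about 11.1 kBq [125I]tracer in 0.1 mL i.v. via tail vein. Killed at set times, organs dissected and weighed, radioactivity gamma counted. Reported as % injected dose/g tissue, mean ± SD, n = 5–6.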

For the next series, the system named is Pancreas. Nature of the series: Drug uptake in ddY mouse pancreas at 11.1 kBq, iv after 30 min by gamma counting. Format: ADME, organism-based. The following applies: in vivo, 0.5 h. In outline: as §2
Series [12] concerns Nucleic Acid. Kind of series: Ratio of drug level in brain to blood in ddY mouse at 11.1 kBq, iv after 15 min by gamma counting. The format is ADME, organism-based.
The test system of the next series is Brain. Nature of the series: Drug uptake in ddY mouse brain at 11.1 kBq, iv after 180 min by gamma counting. The format is ADME, organism-based. Particulars: in vivo, 3 h. In outline:
as §3

Series [13] concerns the target T2, Sodium- and chloride-dependent glycine transporter 1 (Rattus norvegicus, UniProt P28572).
T2 sequence (P28572 whole entry): T1 sequence (whole entry)
Kind of series: Binding affinity to GlyT1 in rat cortical brain homogenate after 60 mins by gamma counting. Format: tissue-based. In outline: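 Saturation binding on washed rat cortical membranes (25 µg protein) with [125I]tracer 0.1–20 nM in TB1 buffer (120 mM NaCl, 2 mM KCl, 1 mM CaCl2, 1 mM MgCl2, 10 mM HEPES, pH 7.5), 60 min at room temperature. Nonspecific binding defined with 10 µM unlabeled ligand. GF/B filtration with ice-cold buffer washes, gamma counting; Kd and Bmax from saturation analysis.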

In series [14] the test system is Nucleic Acid. Kind of series: Ratio of drug level in brain to blood in ddY mouse at 11.1 kBq, iv after 0.5 min by gamma counting. Format: ADME, organism-based.

Calls of active or inactive are those of the source. The rule behind the calls is not given here.

For `CN1CCCC[C@H]1[C@@H](NC(=O)c1cccc(C(F)(F)F)c1I)c1ccccc1`, the result (in the series on Mus musculus [1]; in [7]) was Active. For the same compound, the result in the series with Mus musculus [2], in the series on Mus musculus [3] and in the series on Mus musculus [8] was inactive. Also, the figures for the Activity in [4], in series [5] and in series [6] were 99.7%, 27.8% and 106%, respectively.
For the compound `CN1CCCC[C@H]1[C@@H](NC(=O)c1cccc(C(F)(F)F)c1[125I])c1ccccc1`, the Drug uptake with Liver [9] is recorded as 14.74 % ID/g; in the series with Spleen, 5.11 % ID/g; with Liver [11], 11.51 % ID/g; in the series with Heart it was 2.79 % ID/g; with Pancreas, 12.02 % ID/g; in the series with Brain, 0.73 % ID/g. Further, in the series on Mus musculus [10], the Activity was 45%. Besides, the Ratio in the series with Nucleic Acid [12] came out at 2.42; in the series with Nucleic Acid [14], 0.38. Also, the affinity in [13], expressed as Kd, was 1.58 nM.

Source of the values: ChEMBL document CHEMBL1938298, “Synthesis and characterization of [¹²⁵I]2-iodo N-[(S)-{(S)-1-methylpiperidin-2-yl}(phenyl)methyl]3-trifluoromethyl-benzamide as novel imaging probe for glycine transporter 1” (Bioorg Med Chem, 2011).
